According to ChEMBL document CHEMBL5058577, “EUbOPEN Chemogenomics Library 2 (Multiplex)” (2022):

System: HEK-293T
Experiment: Multiplex assay against HEK293T
Format: toxicity, cell-based
Details: human
Method in brief: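 Hoechst33342, BioTracker Green Microtubule Cytoskeleton Dye, MitoTracker Red and Annexin V Alexa Fluor 680 were added to live cells at seeding, and imaging on a CQ1 microscope at 37°C and 5% CO2 followed compound addition. Gating by CellPathfinder machine learning separated cells into Hoechst high-intensity objects or normal cells, then normal cells into healthy, pyknosed or fragmented nuclei, then pyknosed cells into mitotic or apoptotic. Per cents of healthy-nucleus cells are reported for the tubulin, mitochondrial-mass and membrane-permeability phenotypes.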

[1] = 12 h, 1 µM, compound concentration 1 uM, replicate 1
[2] = 12 h, 1 µM, compound concentration 1 uM, replicate 2
[3] = 12 h, 10 µM, compound concentration 10 uM, replicate 1
[4] = 12 h, 10 µM, compound concentration 10 uM, replicate 2
[5] = 24 h, 1 µM, compound concentration 1 uM, replicate 1
[6] = 24 h, 1 µM, compound concentration 1 uM, replicate 2
[7] = 24 h, 10 µM, compound concentration 10 uM, replicate 1
[8] = 24 h, 10 µM, compound concentration 10 uM, replicate 2
[9] = 48 h, 1 µM, compound concentration 1 uM, replicate 1
[10] = 48 h, 1 µM, compound concentration 1 uM, replicate 2
[11] = 48 h, 10 µM, compound concentration 10 uM, replicate 1
[12] = 48 h, 10 µM, compound concentration 10 uM, replicate 2

With `COc1c(Nc2ccc(S(C)(=O)=O)nc2C)ncnc1OC1CCN(C(=O)OC(C)C)CC1` [ADP-597] the “Population Apoptotic (%)” value [1] was 29%, the “Population Fragmented Nuclei (%)” value [1] was 5% and the “Population Healthy Nuclei (%)” value [1] was 78%. For the same compound, the “Population Hoechst High Intensity Objects (%)” value [1] was 6%, the “Population Membrane Permeable-Phenotype (%)” value [1] was 0% and the “Population Mitochondria Different-Phenotype (%)” value [1] was 47%. For the same compound, the “Population Mitotic Cells (%)” value [1] was 70%, the “Population Normal (%)” value [1] was 93% and the “Population Pyknosed Nuclei (%)” value [1] was 16%. For the same compound, the “Population Tubulin-Different-Phenotype (%)” value [1] was 36%, the “Total Cell Count” value [1] was 430 and the “Population Apoptotic (%)” value [2] was 38%. For the same compound, the “Population Fragmented Nuclei (%)” value [2] was 4%, the “Population Healthy Nuclei (%)” value [2] was 80% and the “Population Hoechst High Intensity Objects (%)” value [2] was 3%. For the same compound, the “Population Mitochondria Different-Phenotype (%)” value [2] was 62%, the “Population Mitotic Cells (%)” value [2] was 62% and the “Population Normal (%)” value [2] was 96%. The “Population Pyknosed Nuclei (%)” value [2] was 14%, the “Population Tubulin-Different-Phenotype (%)” value [2] was 25% and the “Total Cell Count” value [2] was 347. For the same compound, the “Population Apoptotic (%)” value [3] was 47%, the “Population Fragmented Nuclei (%)” value [3] was 7% and the “Population Healthy Nuclei (%)” value [3] was 75%. The “Population Hoechst High Intensity Objects (%)” value [3] was 8%, the “Population Membrane Permeable-Phenotype (%)” value [3] was 0% and the “Population Mitochondria Different-Phenotype (%)” value [3] was 70%. For the same compound, the “Population Mitotic Cells (%)” value [3] was 52%, the “Population Normal (%)” value [3] was 91% and the “Population Pyknosed Nuclei (%)” value [3] was 17%. The “Population Tubulin-Different-Phenotype (%)” value [3] was 44%, the “Total Cell Count” value [3] was 302 and the “Population Healthy Nuclei (%)” value [4] was 72%. For the same compound, the “Population Hoechst High Intensity Objects (%)” value [4] was 25%, the “Population Mitochondria Different-Phenotype (%)” value [4] was 71% and the “Population Normal (%)” value [4] was 74%. The “Population Pyknosed Nuclei (%)” value [4] was 20%, the “Population Tubulin-Different-Phenotype (%)” value [4] was 36% and the “Total Cell Count” value [4] was 238. For the same compound, the “Population Apoptotic (%)” value [5] was 23%, the “Population Fragmented Nuclei (%)” value [5] was 7% and the “Population Healthy Nuclei (%)” value [5] was 81%. The “Population Hoechst High Intensity Objects (%)” value [5] was 2%, the “Population Membrane Permeable-Phenotype (%)” value [5] was 0% and the “Population Mitochondria Different-Phenotype (%)” value [5] was 20%. For the same compound, the “Population Mitotic Cells (%)” value [5] was 76%, the “Population Normal (%)” value [5] was 97% and the “Population Pyknosed Nuclei (%)” value [5] was 11%. The “Population Tubulin-Different-Phenotype (%)” value [5] was 16%, the “Total Cell Count” value [5] was 587 and the “Population Apoptotic (%)” value [6] was 30%. For the same compound, the “Population Fragmented Nuclei (%)” value [6] was 6%, the “Population Healthy Nuclei (%)” value [6] was 84% and the “Population Hoechst High Intensity Objects (%)” value [6] was 3%. For the same compound, the “Population Membrane Permeable-Phenotype (%)” value [6] was 1%, the “Population Mitochondria Different-Phenotype (%)” value [6] was 34% and the “Population Mitotic Cells (%)” value [6] was 69%. For the same compound, the “Population Normal (%)” value [6] was 96%, the “Population Pyknosed Nuclei (%)” value [6] was 9% and the “Population Tubulin-Different-Phenotype (%)” value [6] was 15%. The “Total Cell Count” value [6] was 447, the “Population Apoptotic (%)” value [7] was 44% and the “Population Fragmented Nuclei (%)” value [7] was 9%. For the same compound, the “Population Healthy Nuclei (%)” value [7] was 74%, the “Population Hoechst High Intensity Objects (%)” value [7] was 7% and the “Population Membrane Permeable-Phenotype (%)” value [7] was 0%. The “Population Mitochondria Different-Phenotype (%)” value [7] was 58%, the “Population Mitotic Cells (%)” value [7] was 55% and the “Population Normal (%)” value [7] was 92%. For the same compound, the “Population Pyknosed Nuclei (%)” value [7] was 15%, the “Population Tubulin-Different-Phenotype (%)” value [7] was 38% and the “Total Cell Count” value [7] was 355. For the same compound, the “Population Apoptotic (%)” value [8] was 63%, the “Population Fragmented Nuclei (%)” value [8] was 11% and the “Population Healthy Nuclei (%)” value [8] was 71%. The “Population Hoechst High Intensity Objects (%)” value [8] was 21%, the “Population Mitochondria Different-Phenotype (%)” value [8] was 54% and the “Population Mitotic Cells (%)” value [8] was 36%. For the same compound, the “Population Normal (%)” value [8] was 78%, the “Population Pyknosed Nuclei (%)” value [8] was 17% and the “Population Tubulin-Different-Phenotype (%)” value [8] was 25%. For the same compound, the “Total Cell Count” value [8] was 300, the “Population Apoptotic (%)” value [9] was 25% and the “Population Fragmented Nuclei (%)” value [9] was 13%. For the same compound, the “Population Healthy Nuclei (%)” value [9] was 78%, the “Population Hoechst High Intensity Objects (%)” value [9] was 2% and the “Population Membrane Permeable-Phenotype (%)” value [9] was 0%. For the same compound, the “Population Mitochondria Different-Phenotype (%)” value [9] was 18%, the “Population Mitotic Cells (%)” value [9] was 75% and the “Population Normal (%)” value [9] was 97%. For the same compound, the “Population Pyknosed Nuclei (%)” value [9] was 8%, the “Population Tubulin-Different-Phenotype (%)” value [9] was 13% and the “Total Cell Count” value [9] was 924. For the same compound, the “Population Apoptotic (%)” value [10] was 36%, the “Population Healthy Nuclei (%)” value [10] was 77% and the “Population Hoechst High Intensity Objects (%)” value [10] was 5%. For the same compound, the “Population Membrane Permeable-Phenotype (%)” value [10] was 1%, the “Population Mitochondria Different-Phenotype (%)” value [10] was 23% and the “Population Mitotic Cells (%)” value [10] was 63%. For the same compound, the “Population Normal (%)” value [10] was 94%, the “Population Pyknosed Nuclei (%)” value [10] was 9% and the “Population Tubulin-Different-Phenotype (%)” value [10] was 14%. For the same compound, the “Total Cell Count” value [10] was 590, the “Population Apoptotic (%)” value [11] was 35% and the “Population Fragmented Nuclei (%)” value [11] was 15%. For the same compound, the “Population Healthy Nuclei (%)” value [11] was 73%, the “Population Hoechst High Intensity Objects (%)” value [11] was 4% and the “Population Membrane Permeable-Phenotype (%)” value [11] was 0%. The “Population Mitochondria Different-Phenotype (%)” value [11] was 38%, the “Population Mitotic Cells (%)” value [11] was 64% and the “Population Normal (%)” value [11] was 95%. For the same compound, the “Population Pyknosed Nuclei (%)” value [11] was 11%, the “Population Tubulin-Different-Phenotype (%)” value [11] was 23% and the “Total Cell Count” value [11] was 494. The “Population Apoptotic (%)” value [12] was 43%, the “Population Fragmented Nuclei (%)” value [12] was 13% and the “Population Hoechst High Intensity Objects (%)” value [12] was 10%. The “Population Mitochondria Different-Phenotype (%)” value [12] was 32%, the “Population Mitotic Cells (%)” value [12] was 56% and the “Population Normal (%)” value [12] was 89%. The “Population Pyknosed Nuclei (%)” value [12] was 12%, the “Population Tubulin-Different-Phenotype (%)” value [12] was 18% and the “Total Cell Count” value [12] was 392.
